In data set [1] the test system is mice (immobility in FST). Kind of data set: Forced swimming test. The conditions noted are these: for Relationship between dose and antidepressant activity in FST: mice, 10, 20 and 40 mg kg^-1 (Fig. 3); for Antidepressant activity in FST, significance compared with the control group: mice, 40 mg kg^-1. It counts as in vivo, Kunming mice. The essentials:
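Kunming mice (18–22 g) with free access to food and water; test compound in 0.5% methylcellulose or DMSO, given by intraperitoneal or subcutaneous injection at 40 mg kg−1; fluoxetine as positive control; test time 0.5 h. Read-out is immobility duration (s) and DID (%), compared with the control group by one-way ANOVA. A dose series of 10, 20 and 40 mg kg−1 was also run.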

Data set [2] has as its system 5-HT concentration in the mice brain. Kind of data set: Determination of brain 5-HT concentration by ELISA. Type of data set: in vivo. The conditions noted are these: 40 mg kg^-1, 1 h after administration, n = 8 (Fig. 5). A general note: ELISA stands for enzyme-linked immunosorbent assay.
The target of data set [3] is T1, 5-HT1A receptor (Homo sapiens, UniProt P08908).
T1 sequence (P08908 1-422): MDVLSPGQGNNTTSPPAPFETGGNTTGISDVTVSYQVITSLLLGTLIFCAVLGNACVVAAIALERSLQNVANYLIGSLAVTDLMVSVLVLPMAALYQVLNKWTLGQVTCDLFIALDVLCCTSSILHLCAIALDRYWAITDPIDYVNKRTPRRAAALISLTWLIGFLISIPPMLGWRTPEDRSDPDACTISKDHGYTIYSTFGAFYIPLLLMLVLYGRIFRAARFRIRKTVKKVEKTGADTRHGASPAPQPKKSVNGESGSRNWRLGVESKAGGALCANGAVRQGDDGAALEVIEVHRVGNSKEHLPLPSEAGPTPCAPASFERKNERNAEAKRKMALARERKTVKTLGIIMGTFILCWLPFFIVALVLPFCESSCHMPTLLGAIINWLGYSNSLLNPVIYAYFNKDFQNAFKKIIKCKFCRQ
Kind of data set: biochemical.

In data set [4] the test system is spontaneous locomotor activity of mice. As to the kind of experiment: Open-field test. The settings on record: 40 mg kg^-1, administered 1 h before the test, n = 8 (Fig. 6). It counts as in vivo. The essentials: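 Kunming mice given test compound at 40 mg kg−1 (0.5% methylcellulose or DMSO vehicle; intraperitoneal or subcutaneous) 1 h before placement in a novel open field. Spontaneous activity is counted as line crossings (locomotion), rearing (standing on hind legs) and grooming. n = 8 per group, values as mean ± SEM.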

Data set [5] has as its system mice (immobility in TST). Kind of data set: Tail suspension test. The conditions noted are these: 40 mg kg^-1, n = 8 (Fig. 4). Type of data set: in vivo. The essentials:
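Tail suspension test in Kunming mice (18–22 g), used as a second behavioural-despair model to confirm FST findings. Test compound at 40 mg kg−1 in 0.5% methylcellulose or DMSO, injected intraperitoneally or subcutaneously; fluoxetine at the same dose as positive control. Groups compared with control by one-way ANOVA.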

SMILES strings stand for the structures.

Take `CNCCC(Oc1ccc(C(F)(F)F)cc1)c1ccccc1` (centres unmarked) [Fluoxetine, reference compound]: the “Relationship between dose and antidepressant activity in FST” value in data set [1] is reported as “as the dose increases, the antidepressant activity increases”. Also, the “Effect on brain 5-HT concentration” value in data set [2] was “significantly (p < 0.05) increased the 5-HT concentration”. With `CC(=O)Nc1cccc(OCc2nnc(SCc3ccc(C(F)(F)F)cc3)o2)c1` [Compound 10j, N-(3-((5-((4-Trifluoromethylbenzyl)thio)-1,3,4-oxadiazol-2-yl)methoxy)phenyl)acetamide], in data set [1], the “Antidepressant activity in FST, significance compared with the control group” value is listed as “high significant”. Also, the affinity in data set [3], expressed as Ki, was 4.14 ± 0.16 nM.

`O=C1CCc2ccc(OCc3nnc(SCc4ccc(C(F)(F)F)cc4)o3)cc2N1` [Compound 5h, 7-((5-((4-Trifluoromethylbenzyl)thio)-1,3,4-oxadiazol-2-yl)methoxy)-3,4-dihydroquinolin-2(1H)-one] yielded a Ki in data set [3] of 2.73 ± 0.22 nM.

`CC(=O)Nc1cccc(OCc2nnc(SCc3ccc(Cl)cc3)o2)c1` [Compound 10g, N-(3-((5-((4-Chlorobenzyl)thio)-1,3,4-oxadiazol-2-yl)methoxy)phenyl)acetamide]: in data set [1], the “Antidepressant activity in FST, significance compared with the control group” value is “high significant”; the “Relationship between dose and antidepressant activity in FST” value is “as the dose increases, the antidepressant activity increases”. Further, the “Exploratory activity in open-field test (crossing, rearing, grooming)” value in data set [4] is recorded as “no significant difference”. In data set [3], this compound showed a Ki of 1.68 ± 0.13 nM. Also, the “Effect on brain 5-HT concentration” value in data set [2] is on record as “significantly (p < 0.05) increased the 5-HT concentration”. For the same compound, the “Antidepressant activity in TST” value in data set [5] is recorded as “highly significant”. As for `CC(=O)Nc1cccc(OCc2nnc(SCc3ccc(C)cc3)o2)c1` [Compound 10m, N-(3-((5-((4-Methylbenzyl)thio)-1,3,4-oxadiazol-2-yl)methoxy)phenyl)acetamide], the “Antidepressant activity in FST, significance compared with the control group” value in data set [1] is recorded as “significant”.

In data set [3], `O=C1CCc2ccc(OCc3nnc(SCc4ccc(Cl)cc4)o3)cc2N1` [Compound 5g, 7-((5-((4-Chlorobenzyl)thio)-1,3,4-oxadiazol-2-yl)methoxy)-3,4-dihydroquinolin-2(1H)-one] returned a Ki of 1.77 ± 0.14 nM. As for `CC(=O)Nc1cccc(OCc2nnc(SCc3cccc(Cl)c3)o2)c1` [Compound 10f, N-(3-((5-((3-Chlorobenzyl)thio)-1,3,4-oxadiazol-2-yl)methoxy)phenyl)acetamide], the “Antidepressant activity in FST, significance compared with the control group” value in data set [1] is “significant”. Take `CC(=O)Nc1cccc(OCc2nnc(SCc3ccccc3Cl)o2)c1` [Compound 10e, N-(3-((5-((2-Chlorobenzyl)thio)-1,3,4-oxadiazol-2-yl)methoxy)phenyl)acetamide]: the “Antidepressant activity in FST, significance compared with the control group” value in data set [1] is “high significant”. The compound also returned a Ki in data set [3] of 2.01 ± 0.18 nM. Turning to `O=C1CCc2ccc(OCc3nnc(SCc4ccc(F)cc4)o3)cc2N1` [Compound 5f, 7-((5-((4-Fluorobenzyl)thio)-1,3,4-oxadiazol-2-yl)methoxy)-3,4-dihydroquinolin-2(1H)-one], the “Antidepressant activity in FST, significance compared with the control group” value in data set [1] is on record as “significant”.

In general, Ki refers to a measure of affinity in units of concentration, obtained from inhibition or displacement. A low value points to higher affinity.
